How the values were obtained:
[1] = biological target: Adrenergic receptor alpha-2 (Rattus norvegicus) (UniProt P22086+P19328+P22909); experiment: Clonidine antagonistic activity against alpha-2 adrenergic receptor in isolated, field -simulated vas deferens from rats; format: functional
Outline: (§1)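 Field-stimulated vas deferens from Sprague-Dawley rats (250-350 g). pA2 estimated from one or two test-compound concentrations, with at least three tissues per concentration. Agonist challenged was clonidine for α2 and methoxamine for α1.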

[2] = biological target: T1, Adrenergic receptor alpha-2 (Rattus norvegicus, UniProt P22086+P19328+P22909); experiment: Agonistic activity against alpha alpha-2 adrenergic receptor in isolated, field -simulated vas deferens from rats; format: functional
T1 sequence (P22086 whole entry): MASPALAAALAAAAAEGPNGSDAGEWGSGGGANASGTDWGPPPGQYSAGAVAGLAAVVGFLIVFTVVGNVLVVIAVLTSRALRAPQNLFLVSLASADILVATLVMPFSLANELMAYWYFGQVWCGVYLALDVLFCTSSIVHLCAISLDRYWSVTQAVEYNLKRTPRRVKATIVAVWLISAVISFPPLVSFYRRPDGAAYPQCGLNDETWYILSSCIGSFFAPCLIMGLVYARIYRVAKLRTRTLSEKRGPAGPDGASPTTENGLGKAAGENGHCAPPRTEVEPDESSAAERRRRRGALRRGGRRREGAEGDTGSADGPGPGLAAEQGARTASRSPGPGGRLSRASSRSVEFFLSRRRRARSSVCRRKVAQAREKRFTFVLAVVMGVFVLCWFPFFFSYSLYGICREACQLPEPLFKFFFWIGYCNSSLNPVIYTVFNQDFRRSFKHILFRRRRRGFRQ
T1 sequence (P19328 whole entry): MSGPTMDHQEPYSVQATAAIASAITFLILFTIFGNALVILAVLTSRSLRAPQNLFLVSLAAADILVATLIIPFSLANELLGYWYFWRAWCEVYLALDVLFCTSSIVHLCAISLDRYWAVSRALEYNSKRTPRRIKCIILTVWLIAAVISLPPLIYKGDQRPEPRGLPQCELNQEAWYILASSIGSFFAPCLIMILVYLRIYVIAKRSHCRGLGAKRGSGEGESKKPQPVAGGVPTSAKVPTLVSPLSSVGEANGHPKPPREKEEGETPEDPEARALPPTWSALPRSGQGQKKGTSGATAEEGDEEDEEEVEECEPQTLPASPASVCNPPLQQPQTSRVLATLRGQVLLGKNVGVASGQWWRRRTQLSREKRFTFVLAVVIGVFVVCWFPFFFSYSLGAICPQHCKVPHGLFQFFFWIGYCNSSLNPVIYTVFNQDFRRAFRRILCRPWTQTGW
T1 sequence (P22909 whole entry): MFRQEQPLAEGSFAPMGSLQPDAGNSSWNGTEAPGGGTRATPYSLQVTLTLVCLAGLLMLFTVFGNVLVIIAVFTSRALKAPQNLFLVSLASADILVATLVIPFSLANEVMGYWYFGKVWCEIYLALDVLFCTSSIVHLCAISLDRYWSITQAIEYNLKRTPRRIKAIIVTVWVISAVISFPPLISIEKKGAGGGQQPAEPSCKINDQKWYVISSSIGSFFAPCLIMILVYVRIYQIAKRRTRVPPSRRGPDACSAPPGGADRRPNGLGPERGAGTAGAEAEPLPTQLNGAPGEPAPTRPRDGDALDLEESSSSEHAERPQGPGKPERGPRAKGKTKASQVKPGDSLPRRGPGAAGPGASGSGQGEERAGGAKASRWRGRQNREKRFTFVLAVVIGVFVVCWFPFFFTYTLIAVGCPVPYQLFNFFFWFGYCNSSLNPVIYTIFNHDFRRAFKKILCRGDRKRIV

[3] = biological target: T2, Alpha-2A adrenergic receptor (Bos taurus, UniProt Q28838); experiment: Binding affinity against alpha-2 adrenergic receptor from calf cerebral cortex, using [3H]clonidine as the radioligand; format: tissue-based
T2 sequence (Q28838 whole entry): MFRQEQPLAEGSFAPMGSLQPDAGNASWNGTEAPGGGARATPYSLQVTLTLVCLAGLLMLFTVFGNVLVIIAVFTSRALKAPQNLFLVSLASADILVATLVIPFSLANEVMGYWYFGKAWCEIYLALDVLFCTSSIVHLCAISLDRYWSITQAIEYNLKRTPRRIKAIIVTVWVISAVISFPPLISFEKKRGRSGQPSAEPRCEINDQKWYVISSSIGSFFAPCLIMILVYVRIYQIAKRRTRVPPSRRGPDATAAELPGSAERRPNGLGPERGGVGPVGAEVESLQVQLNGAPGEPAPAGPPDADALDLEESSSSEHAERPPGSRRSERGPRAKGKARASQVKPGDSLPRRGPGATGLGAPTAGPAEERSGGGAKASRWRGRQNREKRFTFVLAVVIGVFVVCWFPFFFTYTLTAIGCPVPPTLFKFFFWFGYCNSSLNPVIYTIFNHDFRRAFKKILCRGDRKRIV

[4] = biological target: T3, Adrenergic receptor alpha-1 (Rattus norvegicus, UniProt P15823+P23944+P43140); experiment: Agonist activity against alpha-1 adrenergic receptor from rat vas deferens; format: functional
T3 sequence (P15823 whole entry): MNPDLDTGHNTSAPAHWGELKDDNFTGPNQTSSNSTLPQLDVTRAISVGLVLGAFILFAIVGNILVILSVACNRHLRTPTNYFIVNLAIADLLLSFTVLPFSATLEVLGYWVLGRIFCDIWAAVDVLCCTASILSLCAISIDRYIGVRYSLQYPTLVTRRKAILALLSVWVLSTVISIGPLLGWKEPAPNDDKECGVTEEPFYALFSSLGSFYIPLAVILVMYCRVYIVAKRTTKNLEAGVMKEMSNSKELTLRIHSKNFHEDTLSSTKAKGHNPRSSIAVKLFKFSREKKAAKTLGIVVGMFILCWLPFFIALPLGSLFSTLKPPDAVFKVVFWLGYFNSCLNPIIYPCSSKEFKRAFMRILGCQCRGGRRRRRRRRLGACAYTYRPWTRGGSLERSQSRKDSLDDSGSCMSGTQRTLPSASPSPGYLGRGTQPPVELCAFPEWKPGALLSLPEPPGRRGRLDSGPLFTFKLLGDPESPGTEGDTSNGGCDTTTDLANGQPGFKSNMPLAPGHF
T3 sequence (P23944 whole entry): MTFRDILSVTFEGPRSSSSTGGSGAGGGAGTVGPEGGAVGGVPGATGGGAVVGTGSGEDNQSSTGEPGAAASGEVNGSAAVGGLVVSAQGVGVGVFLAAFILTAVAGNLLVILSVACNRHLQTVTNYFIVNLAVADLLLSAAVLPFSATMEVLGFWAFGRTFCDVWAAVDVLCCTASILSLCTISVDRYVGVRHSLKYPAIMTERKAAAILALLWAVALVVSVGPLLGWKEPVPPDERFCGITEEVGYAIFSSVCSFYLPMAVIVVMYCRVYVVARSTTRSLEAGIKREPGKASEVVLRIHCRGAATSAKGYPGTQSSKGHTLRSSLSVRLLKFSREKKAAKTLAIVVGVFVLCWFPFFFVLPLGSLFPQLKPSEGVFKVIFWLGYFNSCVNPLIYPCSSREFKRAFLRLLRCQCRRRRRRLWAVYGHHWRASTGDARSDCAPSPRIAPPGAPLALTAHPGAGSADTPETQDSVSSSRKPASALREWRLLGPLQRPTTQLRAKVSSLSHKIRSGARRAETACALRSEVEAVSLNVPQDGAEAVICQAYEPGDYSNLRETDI
T3 sequence (P43140 whole entry): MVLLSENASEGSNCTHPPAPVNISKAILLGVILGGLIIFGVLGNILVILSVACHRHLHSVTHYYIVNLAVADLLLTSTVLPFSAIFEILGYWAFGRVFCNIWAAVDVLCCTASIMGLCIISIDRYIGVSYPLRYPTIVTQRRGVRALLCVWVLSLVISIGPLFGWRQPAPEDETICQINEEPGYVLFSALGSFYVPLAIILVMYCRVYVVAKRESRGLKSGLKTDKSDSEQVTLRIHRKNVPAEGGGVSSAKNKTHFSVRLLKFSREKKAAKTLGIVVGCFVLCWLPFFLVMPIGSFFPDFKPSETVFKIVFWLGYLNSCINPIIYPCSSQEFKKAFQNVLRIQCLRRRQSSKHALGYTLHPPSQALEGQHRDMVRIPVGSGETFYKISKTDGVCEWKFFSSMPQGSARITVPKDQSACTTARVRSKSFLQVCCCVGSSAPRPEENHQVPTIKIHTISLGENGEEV

[5] = biological target: T3, Adrenergic receptor alpha-1; experiment: Methoxamine antagonistic activity against alpha-1 adrenergic receptor in isolated, field -simulated vas deferens from rats; format: functional, tissue-based; outline: as §1
[6] = biological target: T1, Adrenergic receptor alpha-2; experiment: Agonistic activity against alpha-2 adrenergic receptor in isolated, field -simulated vas deferens from rats; format: functional
Outline: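 Field-stimulated vas deferens from Sprague-Dawley rats (250-350 g), pretreated with prazosin (78 nM). α2 agonism scored as inhibition of stimulation-induced contractions. […] Agonist activity confirmed by complete reversal of the inhibition by rauwolscine (280 nM).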

| Structure (SMILES) | pA2 [1] | EC50 [2] | Ki [3] | EC50 [4] | pA2 [5] | EC50 [6] |
| --- | --- | --- | --- | --- | --- | --- |
| Cc1ccc(N(CC2=NCCN2)C2CCCCC2)cc1 | 6.5 | > 1000 nM | 70 nM | > 1000 nM | 6 | – |
| CCN(CC1=NCCN1)c1ccc(C)cc1 | 7.1 | > 1000 nM | 14 nM | 1600 nM | – | – |
| Oc1cccc(NCC2=NCCN2)c1 | – | 74 nM | 7.1 nM | 61 nM | – | – |
| Cc1ccc(N(CC2=NCCN2)c2cccc(O)c2)cc1 | 7.8 | – | – | – | – | – |
| Cc1ccc(NCC2=NCCN2)cc1 | 5.6 | > 2000 nM | 14 nM | 340 nM | – | – |
| Cc1ccc(N(C)CC2=NCCN2)cc1 | 7 | > 2000 nM | 3.3 nM | 300 nM | – | – |
| Cc1ccc(N(CC2=NCCN2)c2ccccc2)cc1 | 7.5 | > 1000 nM | – | > 1000 nM | 7.6 | – |
| Clc1ccccc1NCC1=NCCN1 | – | – | – | 50 nM | – | 53 nM |

Source: ChEMBL document CHEMBL1122419, “alpha-Adrenergic activities of some substituted 2-(aminomethyl)imidazolines” (J Med Chem, 1983)
